Bioassay records from PubChem.
KLK5 inh = kallikrein 5 (human) inhibition; AID 873; inhibition, % at 5 µM; recombinant hK5, fluorogenic AMC substrate cleavage; Q9Y337; hit rate 0.59% among 210,000;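 active = inhibition of 40% or more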;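 note: 0% = enzyme controls without compound and 100% = no-enzyme blanks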
FXIa inh 1536 = factor XIa (human) inhibition | AID 798 | purified FXIa, Boc-Glu-Ala-Arg-AMC fluorogenic substrate | hit rate 0.14% among 220,000 | P03951 | inhibition, % at 5 µM;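 active = inhibition of at least 40%; inactive = inhibition below 40%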;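 note: fluorescence of freed AMC excited at 355 nm; 0% = enzyme without compound and 100% = no enzyme blank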
Target sequence (P03951 19-387 limits assumed): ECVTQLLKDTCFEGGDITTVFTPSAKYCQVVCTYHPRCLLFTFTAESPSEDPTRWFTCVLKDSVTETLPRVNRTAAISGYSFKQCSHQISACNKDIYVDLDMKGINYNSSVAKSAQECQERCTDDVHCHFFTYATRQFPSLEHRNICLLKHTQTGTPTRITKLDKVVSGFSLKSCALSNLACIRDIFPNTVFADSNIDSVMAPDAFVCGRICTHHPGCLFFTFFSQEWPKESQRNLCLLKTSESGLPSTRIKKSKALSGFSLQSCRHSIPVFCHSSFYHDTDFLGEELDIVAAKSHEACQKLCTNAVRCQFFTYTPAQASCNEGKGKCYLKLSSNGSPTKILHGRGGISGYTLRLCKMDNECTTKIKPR
Target sequence (P03951 388-625 limits assumed): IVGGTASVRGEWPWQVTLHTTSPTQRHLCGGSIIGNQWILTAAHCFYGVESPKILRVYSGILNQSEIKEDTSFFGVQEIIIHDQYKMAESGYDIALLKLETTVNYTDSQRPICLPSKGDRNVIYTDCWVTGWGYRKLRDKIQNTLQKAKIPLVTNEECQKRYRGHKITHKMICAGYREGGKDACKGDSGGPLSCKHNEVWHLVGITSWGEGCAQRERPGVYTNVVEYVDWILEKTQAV
thrombin 1536 = inhibitors of human thrombin; P00734; alpha-thrombin, Boc-VPR-AMC fluorogenic substrate cleavage; inhibition, % at 5 µM; hit rate 0.26% among 220,000; AID 1046;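 active = inhibition at or above 40%; inactive = inhibition below 40%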;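 note: 0% = enzyme with no compound and 100% = wells without enzyme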
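Material: Human alpha-thrombin protein | Buffer or medium: pH 7.5 Tris-saline with Tween 20 | Reagent: Boc-VPR-AMC substrate, 15 µM final | Schedule: Reaction at ambient temperature | Detection: AMC fluorescence at 355 nm excitation and 460 nm emission | Evaluation: Percent inhibition scaled between no-compound controls and no-enzyme blanks | Controls: no-compound enzyme wells and no-enzyme blanks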
m-calpain inh = blocks pig calpain II enzyme activity; purified calpain II, fluorogenic peptide substrate, 30 min; inhibition, % at 16 µM; hit rate 0.37% among 220,000; AID 1236;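 active = inhibition above about 50%, limit read from the data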
FXIIa inh = inhibitors of human coagulation factor XIIa; P00748; purified FXIIa, Boc-QGR-AMC fluorogenic substrate, 2 h; inhibition, % at 5 µM; hit rate 0.3% among 220,000; AID 800; in the data active = inhibition above about 40%;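 note: 0% = enzyme with no compound and 100% = blank without enzyme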
* marks the source's active call; other numbers are inactive results; . = no result given. The list is not random: actives were taken first. Their share in the collection is about 1.4%.

SMILES | KLK5 inh | FXIa inh 1536 | thrombin 1536 | m-calpain inh | FXIIa inh
CC(C)(CO)NC(=S)NCc1ccco1 | 100* | 1 | -3 | 9 | 7
Cc1ccc(C(=O)Oc2cccc(-n3cnnn3)c2)cc1 | 0 | 3 | -10 | 62* | 8
CCCNC(=O)Nc1ccsc1C(=O)OC | 4 | 9 | -7 | 0 | 7
CCCCN(CC)CCNC(=O)CNC(=O)Cn1ccc2ccccc2c1=O | -2 | -1 | -4 | 52* | 12
Cc1ccc(C(=O)Oc2ccc(C(=O)COC(=O)C3CC(=O)N(Cc4ccco4)C3)cc2)cc1 (centres undefined) | -19 | 4 | -4 | 18 | 14
COc1ccc(C2N(c3ccccc3)CCN2c2ccccc2)cc1O | 18 | 34 | 9 | -4 | 46*
CC(C)OC(=O)CSc1ncnc2c1cnn2-c1ccccc1 | -3 | 7 | 2 | -28 | 18
CCCCCCCCCCCCCCCC[n+]1cccc2ccccc21 | -7 | 5 | -4 | 99* | 2
CCN(C(=O)COC(=O)c1ccc(Cl)c(N)c1)C1CCS(=O)(=O)C1 (centres undefined) | -8 | -2 | 3 | -93 | 7
O=C1OCC2=C1C(c1ccc(F)cc1)CC(=O)N2c1ccccc1 (centres undefined) | . | -3 | -6 | 28 | 3
NC(=O)COC(=O)c1cccc(S(=O)(=O)N2CCN(c3ccc(F)cc3)CC2)c1 | -6 | -4 | -2 | 0 | -1
COc1ccc(C(C)(C)C)cc1NC(=O)c1ccoc1C | -1 | 3 | -7 | 6 | 6
CC1(C)C(=O)OC(c2c(F)c(F)c(F)c(F)c2F)C2(CCCCC2)C1=O (centres undefined) | -14 | 2 | 3 | 57* | 9
Cc1ccc(NC(=O)CSc2nc(O)c(Cc3ccccc3)c(=O)n2-c2ccccc2)cc1 | -9 | 5 | -2 | 24 | 0
COc1ccc(CC(=O)N2CCC(Nc3nc4ccccc4n3Cc3ccc(F)cc3)CC2)cc1 | 60* | 7 | 19 | 7 | 24
C=CCN(CC=C)C(=O)CCc1nnc(CCc2c[nH]c3ccccc23)o1 | -17 | -7 | -2 | 17 | 0
Cc1ccccc1NC(=O)CSc1nc2ccccc2o1 | 51* | 15 | 15 | 14 | 5
Cc1ccsc1C(=O)NNC(=O)C1CC=CCC1C(=O)O (centres undefined) | 55* | 11 | 23 | 13 | 12
CN(C)S(=O)(=O)c1cccc(NC(=S)N2CCCCC2CO)c1 (centres undefined) | -5 | 4 | . | -15 | 2
CCN(CC)CCCNC(=O)Cn1ccc2ccccc2c1=O | -6 | -2 | -6 | -17 | 1
COc1ccc(-c2[nH]nc3c2C(c2ccoc2)C(C#N)=C(N)O3)cc1 (centres undefined) | -6 | 10 | 2 | -19 | 15
S=C(NCc1ccco1)N/N=C/c1ccc(Cl)cc1 | -8 | -8 | -13 | 68* | -18
CCCCNC(=O)c1ccccc1Cl | -1 | -5 | -3 | -13 | 8
CCO/C(=C/c1sc2ccc(OC)cc2[n+]1CCCS(=O)(=O)[O-])CC | -5 | 1 | 3 | -3 | 15
CCCCNC(=O)c1ccccc1C(=O)NCCCC | 2 | 0 | 0 | 91* | 11
SMILES | KLK5 inh | FXIa inh 1536 | thrombin 1536 | m-calpain inh | FXIIa inh
COc1ccc(Oc2ccccc2C=O)cc1 | 51* | 4 | 20 | 3 | 20
COc1ccc2cc(C(=O)N3CCCCCC3)sc(=O)c2c1OC | -23 | 23 | 2 | 60* | 27
Cc1ccc(S(=O)(=O)/N=C/N(C)C)cc1 | -26 | 7 | -10 | 2 | 7
COc1cc(COCC(O)CN2CCOCC2)cc(OC)c1OC (centres undefined) | -7 | 9 | -8 | 16 | 45*
Fc1ccc(CNc2nc(-c3ccccc3)nc3ccccc23)cc1 | 20 | 17 | -2 | 55* | 15
COc1ccc(/C=C/C(=O)NC(=S)Nc2cc3oc4ccccc4c3cc2OC)cc1 | -17 | 0 | -3 | 62* | 11
CC(=O)c1ccc(N2CCN(C(=O)c3cc(-c4ccc5c(c4)OCO5)nc4ccccc34)CC2)cc1 | 82* | -6 | 0 | -147 | -7
C=CCc1cccc(/C=N/NC(=O)CNc2cccc3ccccc23)c1O | -17 | -7 | -8 | 8 | -2
CC1(CO)COC(c2ccccc2)=N1 (centres undefined) | 1 | 2 | 7 | 3 | 12
Cc1nc(N2CCN(c3ccccc3)CC2)nc2c1C(=O)CC(c1ccccc1)C2 (centres undefined) | 8 | 3 | -2 | 11 | 13
CCOc1ccc(NC(=O)CCC(=O)O)cc1 | -1 | 4 | -2 | 14 | 14
COc1cc(/C=C/C(=O)OCc2c(C)noc2C)ccc1OC(F)F | 54* | 39 | 13 | 6 | 35
C/C(CC(=O)NCCCN1CCOCC1)=N\NC(=O)COc1ccc(Cl)cc1 | -4 | -1 | 2 | 8 | 15
CC(C)c1ccc(/C=C/C2=NNC(=O)CC2)cc1 | 12 | -1 | -2 | 92* | 5
C#CCOCCOCCOCCNc1nc(N2CCN(C(=O)Cn3cc(CCCCN)nn3)CC2)nc(N2CCN(C(=O)[C@H](C)n3cc(CCCN=C(N)N)nn3)CC2)n1 | 1 | -6 | 38 | -8 | 7
O=c1oc(-c2cccnc2)nc2ccccc12 | 9 | 3 | 82* | 10 | -3
COCC(=O)Nc1ccccc1-c1ccccc1 | 13 | 45* | 34 | 20 | 30
COc1ccc(CNC(=O)C2CCCN(S(=O)(=O)c3cc(C)ccc3OC)C2)cc1 (centres undefined) | 2 | -5 | -10 | 0 | -4
COc1cccc(-c2nnc(SCC(=O)NCc3ccc4c(c3)OCO4)n2Cc2ccco2)c1 | 4 | 0 | -20 | -60 | -5
CCOc1ccc(NC(=O)CCSc2nnc(C)s2)cc1 | 46* | 19 | 22 | -16 | 24
COc1ccc(-c2csc(N3C(=O)C4C5c6ccccc6C(c6ccccc65)C4C3=O)n2)cc1 (centres undefined) | 62* | 10 | 23 | 3 | 17
Clc1ccccc1CN1CCN(CCCc2ccccc2)CC1 | -2 | 3 | -7 | 34 | 98*
O=C(O)CCCNC(=O)c1ccc(NC(=O)Cc2ccc(Cl)cc2)cc1 | -20 | -7 | 0 | -19 | 1
CCOC(=O)C(=CNc1cccc(C)c1C)C(=O)OCC | 7 | -9 | 45* | 52* | 19
CC(C)(CO)CNC(=O)c1ccc(OC2CCN(C(=O)C3CC3)CC2)cc1 | . | -2 | -3 | -10 | 5
CCOc1ccc(NC(=O)CSc2nc3ccccc3c(=O)n2CCCC(=O)NCCCN2CCCC2=O)cc1 | -2 | 0 | -5 | -16 | 2
C=CCOC(=O)C1=C(C)N=C2SCCC(=O)N2C1c1cccs1 (centres undefined) | 9 | 8 | 4 | 13 | 71*
